Data taken from ChEMBL document CHEMBL4689842, “EUbOPEN Chemogenomics Library wave 1” (2021).
“And” between values parts separate entries of the source, which are not always exact repeats. Equal entries are not always repeated.

Tested on: Fibroblast
Assay: Multiplex assay against human fibroblast
Assay type: toxicity, cell-based
Summary of the method: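 Live cells carried four stains from seeding: Hoechst33342, BioTracker Green Microtubule Cytoskeleton Dye, MitoTracker Red and Annexin V Alexa Fluor 680. They were imaged on a CQ1 microscope at 37°C and 5% CO2 after compound addition. Using CellPathfinder machine-learning gating, cells were split into Hoechst high-intensity objects or normal cells, normal cells into healthy, pyknosed or fragmented nuclei, and pyknosed cells into mitotic or apoptotic; tubulin, mitochondrial-mass and membrane-permeability phenotypes are per cents of healthy-nucleus cells.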

[1] = 12 h, 1 µM, compound concentration 1 uM, replicate 1
[2] = 12 h, 1 µM, compound concentration 1 uM, replicate 2
[3] = 12 h, 10 µM, compound concentration 10 uM, replicate 1
[4] = 12 h, 10 µM, compound concentration 10 uM, replicate 2
[5] = 24 h, 1 µM, compound concentration 1 uM, replicate 1
[6] = 24 h, 1 µM, compound concentration 1 uM, replicate 2
[7] = 24 h, 10 µM, compound concentration 10 uM, replicate 1
[8] = 24 h, 10 µM, compound concentration 10 uM, replicate 2
[9] = 48 h, 10 µM, compound concentration 10 uM, replicate 1
[10] = 48 h, 10 µM, compound concentration 10 uM, replicate 2

SMILES: COc1cc2nccc(Oc3ccc(NC(=O)Nc4cc(C)on4)c(Cl)c3)c2cc1OC.O
- Population Apoptotic (%) [1]: 66% and 58%
- Population Fragmented Nuclei (%) [1]: 38% and 29%
- Population Healthy Nuclei (%) [1]: 45% and 54%
- Population Hoechst High Intensity Objects (%) [1]: 11% and 12%
- Population Membrane Permeable-Phenotype (%) [1]: 10% and 8%
- Population Mitochondria Different-Phenotype (%) [1]: 10%
- Population Mitotic Cells (%) [1]: 33% and 41%
- Population Normal (%) [1]: 88% and 87%
- Population Pyknosed Nuclei (%) [1]: 16%
- Population Tubulin-Different-Phenotype (%) [1]: 13%
- Total Cell Count [1]: 229 and 203
- Population Apoptotic (%) [2]: 40% and 50%
- Population Fragmented Nuclei (%) [2]: 63% and 48%
- Population Healthy Nuclei (%) [2]: 28% and 18%
- Population Hoechst High Intensity Objects (%) [2]: 33% and 40%
- Population Membrane Permeable-Phenotype (%) [2]: 27% and 28%
- Population Mitotic Cells (%) [2]: 60% and 50%
- Population Normal (%) [2]: 66% and 59%
- Population Tubulin-Different-Phenotype (%) [2]: 38% and 57%
- Total Cell Count [2]: 95 and 62
- Population Apoptotic (%) [3]: 47%
- Population Fragmented Nuclei (%) [3]: 30%
- Population Healthy Nuclei (%) [3]: 31%
- Population Hoechst High Intensity Objects (%) [3]: 13%
- Population Membrane Permeable-Phenotype (%) [3]: 17%
- Population Mitochondria Different-Phenotype (%) [3]: 31%
- Population Mitotic Cells (%) [3]: 52%
- Population Normal (%) [3]: 86%
- Population Pyknosed Nuclei (%) [3]: 37%
- Population Tubulin-Different-Phenotype (%) [3]: 77%
- Total Cell Count [3]: 163
- Population Apoptotic (%) [4]: 71%
- Population Fragmented Nuclei (%) [4]: 11%
- Population Healthy Nuclei (%) [4]: 75%
- Population Hoechst High Intensity Objects (%) [4]: 3%
- Population Membrane Permeable-Phenotype (%) [4]: 36%
- Population Mitochondria Different-Phenotype (%) [4]: 97%
- Population Mitotic Cells (%) [4]: 28%
- Population Normal (%) [4]: 96%
- Population Pyknosed Nuclei (%) [4]: 12%
- Population Tubulin-Different-Phenotype (%) [4]: 97%
- Total Cell Count [4]: 58
- Population Apoptotic (%) [5]: 76% and 68%
- Population Fragmented Nuclei (%) [5]: 41% and 26%
- Population Healthy Nuclei (%) [5]: 39% and 59%
- Population Hoechst High Intensity Objects (%) [5]: 15% and 11%
- Population Membrane Permeable-Phenotype (%) [5]: 3% and 0%
- Population Mitochondria Different-Phenotype (%) [5]: 42%
- Population Mitotic Cells (%) [5]: 23% and 32%
- Population Normal (%) [5]: 84% and 88%
- Population Pyknosed Nuclei (%) [5]: 19% and 14%
- Total Cell Count [5]: 231 and 198
- Population Apoptotic (%) [6]: 25%
- Population Fragmented Nuclei (%) [6]: 58% and 53%
- Population Healthy Nuclei (%) [6]: 34% and 19%
- Population Hoechst High Intensity Objects (%) [6]: 35% and 29%
- Population Membrane Permeable-Phenotype (%) [6]: 10% and 22%
- Population Mitotic Cells (%) [6]: 75%
- Population Normal (%) [6]: 64% and 70%
- Total Cell Count [6]: 85 and 67
- Population Apoptotic (%) [7]: 57%
- Population Fragmented Nuclei (%) [7]: 29%
- Population Healthy Nuclei (%) [7]: 40%
- Population Hoechst High Intensity Objects (%) [7]: 19%
- Population Membrane Permeable-Phenotype (%) [7]: 11%
- Population Mitochondria Different-Phenotype (%) [7]: 53%
- Population Mitotic Cells (%) [7]: 42%
- Population Normal (%) [7]: 80%
- Population Pyknosed Nuclei (%) [7]: 29%
- Population Tubulin-Different-Phenotype (%) [7]: 86%
- Total Cell Count [7]: 158
- Population Apoptotic (%) [8]: 92%
- Population Fragmented Nuclei (%) [8]: 16%
- Population Healthy Nuclei (%) [8]: 60%
- Population Hoechst High Intensity Objects (%) [8]: 3%
- Population Membrane Permeable-Phenotype (%) [8]: 67%
- Population Mitochondria Different-Phenotype (%) [8]: 100%
- Population Mitotic Cells (%) [8]: 7%
- Population Normal (%) [8]: 96%
- Population Pyknosed Nuclei (%) [8]: 23%
- Population Tubulin-Different-Phenotype (%) [8]: 97%
- Total Cell Count [8]: 58
- Population Apoptotic (%) [9]: 76%
- Population Fragmented Nuclei (%) [9]: 33%
- Population Healthy Nuclei (%) [9]: 47%
- Population Hoechst High Intensity Objects (%) [9]: 22%
- Population Membrane Permeable-Phenotype (%) [9]: 10%
- Population Mitochondria Different-Phenotype (%) [9]: 60%
- Population Mitotic Cells (%) [9]: 23%
- Population Normal (%) [9]: 77%
- Population Pyknosed Nuclei (%) [9]: 18%
- Population Tubulin-Different-Phenotype (%) [9]: 83%
- Total Cell Count [9]: 148
- Population Apoptotic (%) [10]: 62%
- Population Fragmented Nuclei (%) [10]: 36%
- Population Healthy Nuclei (%) [10]: 54%
- Population Hoechst High Intensity Objects (%) [10]: 10%
- Population Membrane Permeable-Phenotype (%) [10]: 0%
- Population Mitochondria Different-Phenotype (%) [10]: 75%
- Population Mitotic Cells (%) [10]: 37%
- Population Normal (%) [10]: 89%
- Population Pyknosed Nuclei (%) [10]: 9%
- Population Tubulin-Different-Phenotype (%) [10]: 95%
- Total Cell Count [10]: 98

SMILES: CCOCCn1cc(C(=O)Nc2ccc(-n3nc(-c4cccnc4)cc3C(F)(F)F)cn2)ccc1=O [BI 1935]
- Population Apoptotic (%) [3]: 85% and 52% and 61%
- Population Fragmented Nuclei (%) [3]: 25% and 26% and 24%
- Population Healthy Nuclei (%) [3]: 45% and 60% and 58%
- Population Hoechst High Intensity Objects (%) [3]: 20% and 11% and 13%
- Population Membrane Permeable-Phenotype (%) [3]: 9% and 15% and 6%
- Population Normal (%) [3]: 79% and 88% and 86%
- Population Pyknosed Nuclei (%) [3]: 29% and 13% and 17%
- Population Apoptotic (%) [4]: 100% and 42% and 47%
- Population Membrane Permeable-Phenotype (%) [4]: 23% and 14% and 8%
- Population Normal (%) [4]: 62% and 60% and 92%
- Population Tubulin-Different-Phenotype (%) [4]: 23% and 57% and 64%
- Total Cell Count [4]: 78 and 61 and 79
- Population Apoptotic (%) [7]: 60% and 72% and 64%
- Population Fragmented Nuclei (%) [7]: 35% and 25% and 24%
- Population Healthy Nuclei (%) [7]: 50% and 61% and 62%
- Population Hoechst High Intensity Objects (%) [7]: 21% and 14% and 16%
- Population Membrane Permeable-Phenotype (%) [7]: 8% and 4%
- Population Mitotic Cells (%) [7]: 40% and 27% and 36%
- Population Normal (%) [7]: 78% and 85% and 83%
- Population Pyknosed Nuclei (%) [7]: 14% and 13% and 12%
- Population Apoptotic (%) [8]: 33% and 28% and 40%
- Population Healthy Nuclei (%) [8]: 44% and 25% and 66%
- Population Mitotic Cells (%) [8]: 66% and 71% and 60%
- Population Normal (%) [8]: 60% and 91%
- Population Tubulin-Different-Phenotype (%) [8]: 20% and 55% and 44%
- Total Cell Count [8]: 74 and 58 and 92
- Population Apoptotic (%) [9]: 55%
- Population Fragmented Nuclei (%) [9]: 44%
- Population Healthy Nuclei (%) [9]: 42%
- Population Hoechst High Intensity Objects (%) [9]: 22%
- Population Membrane Permeable-Phenotype (%) [9]: 0%
- Population Mitochondria Different-Phenotype (%) [9]: 40%
- Population Mitotic Cells (%) [9]: 44%
- Population Normal (%) [9]: 77%
- Population Pyknosed Nuclei (%) [9]: 12%
- Population Tubulin-Different-Phenotype (%) [9]: 86%
- Total Cell Count [9]: 90
- Population Apoptotic (%) [10]: 0%
- Population Fragmented Nuclei (%) [10]: 28%
- Population Healthy Nuclei (%) [10]: 71%
- Population Hoechst High Intensity Objects (%) [10]: 9%
- Population Membrane Permeable-Phenotype (%) [10]: 11%
- Population Mitochondria Different-Phenotype (%) [10]: 3%
- Population Mitotic Cells (%) [10]: 0%
- Population Normal (%) [10]: 90%
- Population Pyknosed Nuclei (%) [10]: 0%
- Population Tubulin-Different-Phenotype (%) [10]: 70%
- Total Cell Count [10]: 42
